Results published in ChEMBL document CHEMBL3860061, “A Novel Parkinson's Disease Drug Candidate with Potent Anti-neuroinflammatory Effects through the Src Signaling Pathway” (J Med Chem, 2016).
Activity calls are given as the source filed them.

Columns and labels:
Mus musculus [1] = experiment: Effect on GSK3beta protein expression level in midbrain of MPTP/probenecid-induced chronic C57/BL mouse Parkinson's disease model at 5 to 20 mg/kg dosed once daily for 7 weeks post 10 doses of MPTP/probenecid for 5 weeks by iTRAQ-labelled 2D-LC/MS/MS analysis; type: functional, organism-based
[2] = biological target: Proto-oncogene tyrosine-protein kinase Src (Rattus norvegicus) (UniProt Q9WUD9); experiment: Inhibition of Src in Sprague-Dawley rat primary microglia cells assessed as suppression of LPS-stimulated Akt phosphorylation at Ser-473 residue at 10 uM preincubated for 1 hr followed by LPS challenge measured after 3 hrs by Western blot analysis
How it was run: (§1)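 Primary microglia from 1-day-old Sprague-Dawley rat brains, grown to confluence 12–14 days, shaken off astroglia (>98% pure). Agent at 10 µM added 1 h before LPS 100 ng/mL. Phosphorylated Src, Akt and PTEN measured 3 h later by Western blot, n = 4.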

Mus musculus [3] = experiment: In vivo inhibition of Src in MPTP/probenecid-induced chronic C57/BL mouse Parkinson's disease model assessed as effect on PTEN expression level in midbrain at 5 to 20 mg/kg co-administered with L-DOPA once in a day for 7 weeks post 10 doses of MPTP for 5 weeks by Western blot analysis; type: functional, organism-based
Mus musculus [4] = experiment: In vivo inhibition of Src in MPTP/probenecid-induced chronic C57/BL mouse Parkinson's disease model assessed as effect on Akt expression level in midbrain at 5 to 20 mg/kg dosed once daily for 7 weeks post 10 doses of MPTP/probenecid for 5 weeks by iTRAQ-labelled 2D-LC/MS/MS analysis; type: functional, organism-based
Mus musculus [5] = experiment: Antineuro-inflammatrory activity in MPTP/probenecid-induced chronic C57/BL mouse Parkinson's disease model assessed as decrease in IL-1beta level in midbrain at 10 to 20 mg/kg dosed once daily for 7 weeks post 10 doses of MPTP/probenecid for 5 weeks measured after last MPTP/probenecid dose for 5 weeks by ELISA; type: functional, organism-based
How it was run: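 Male C57/BL mice (22–25 g) received 10 doses of MPTP hydrochloride (25 mg/kg in saline, s.c.) plus probenecid (250 mg/kg in DMSO, i.p.) over 5 weeks. Only mice failing the rotarod afterwards were randomised to agent (5, 10, 20 mg/kg) or L-DOPA 20 mg/kg in 0.5% CMC-Na, once daily for 7 weeks. Midbrain lysate in non-denaturing buffer with protease inhibitor; IL-1β or TNF-α by ELISA, n = 6.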

Mus musculus [6] = experiment: Effect on ROCK1 protein expression level in midbrain of MPTP/probenecid-induced chronic C57/BL mouse Parkinson's disease model at 5 to 20 mg/kg dosed once daily for 7 weeks post 10 doses of MPTP/probenecid for 5 weeks by Western blot analysis; type: functional, organism-based
[7] = biological target: Proto-oncogene tyrosine-protein kinase Src (Rattus norvegicus) (UniProt Q9WUD9); experiment: Inhibition of Src in Sprague-Dawley rat primary microglia cells assessed as suppression of LPS-stimulated PTEN phosphorylation at Tyr-240 residue at 10 uM preincubated for 1 hr followed by LPS challenge measured after 3 hrs by Western blot analysis; how it was run: as §1
Mus musculus [8] = experiment: Neuroprotective activity in alpha-syn A53T transgenic B6C3H mouse assessed as improvement in motor behavior at 5 to 20 mg/kg dosed once daily for 12 consecutive weeks by pole test; type: functional, organism-based
Mus musculus [9] = experiment: Antineuro-inflammatrory activity in MPTP-induced subacute C57/BL mouse Parkinson's disease model assessed as decrease in IL-1beta levels in midbrain at 10 to 20 mg/kg […] dosed 30 mins prior to each MPTP injection for 5 days and administered continuously for 7 days post last MPTP dose measured on day 12 post last dose by ELISA; type: functional, organism-based
How it was run: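 Male C57/BL mice (22–25 g) received MPTP hydrochloride 30 mg/kg i.p. daily for 5 days. Test agent (5, 10, 20 mg/kg) or L-DOPA 20 mg/kg, suspended in 0.5% CMC-Na, given 30 min before each MPTP injection, then continued for 7 more days. On day 12 the midbrain was homogenised in non-denaturing lysis buffer with protease inhibitor and IL-1β or TNF-α measured by ELISA, n = 6, mean ± SD.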

Mus musculus [10] = experiment: Neuroprotective activity in MPTP/probenecid-induced chronic C57/BL mouse Parkinson's disease model assessed as reversal of decline of TH-positive neuron levels in substantia nigra at 10 to 20 mg/kg dosed once daily for 7 weeks post 10 doses of MPTP/probenecid for 5 weeks measured after last MPTP/probenecid dose by 3,3'-diaminobenzidine staining based light microscopic analysis; type: functional, organism-based
How it was run: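 Male C57/BL mice (22–25 g) received 10 doses of MPTP hydrochloride (25 mg/kg in saline, s.c.) plus probenecid (250 mg/kg in DMSO, i.p.) over 5 weeks. Only mice showing rotarod dysfunction afterwards were used, randomized, and dosed daily for 7 weeks with test agent in 0.5% CMC-Na. Fixed brains were cut at 40 µm; nigral coronal sections were stained with anti-TH, developed with DAB/peroxide, and positive cells counted blind.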

Mus musculus [11] = experiment: Increase in dopamine levels in alpha-syn A53T transgenic B6C3H mouse striatum at 10 to 20 mg/kg dosed once daily for 12 consecutive weeks by HPLC analysis; type: functional, organism-based
How it was run: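 α-syn A53T transgenic B6;C3H mice, dosed from 4 months of age once daily for 12 weeks with agent (5–20 mg/kg) or L-DOPA 20 mg/kg in 0.5% CMC-Na. Striatum sonicated in 0.6 N perchloric acid, phosphate/citrate/EDTA solution added, centrifuged; dopamine by HPLC, n = 8.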

Mus musculus [12] = experiment: Effect on ARHGAP21 protein expression level in midbrain of MPTP/probenecid-induced chronic C57/BL mouse Parkinson's disease model at 5 to 20 mg/kg dosed once daily for 7 weeks post 10 doses of MPTP/probenecid for 5 weeks by Western blot analysis; type: functional, organism-based
Mus musculus [13] = experiment: In vivo inhibition of Src in MPTP/probenecid-induced chronic C57/BL mouse Parkinson's disease model assessed as effect on NOS1 expression level in midbrain at 5 to 20 mg/kg dosed once daily for 7 weeks post 10 doses of MPTP/probenecid for 5 weeks by iTRAQ-labelled 2D-LC/MS/MS analysis; type: functional, organism-based
[14] = biological target: Proto-oncogene tyrosine-protein kinase Src (Rattus norvegicus) (UniProt Q9WUD9); experiment: Inhibition of Src in Sprague-Dawley rat primary mixed mesecephalic neuron/glial cells assessed as suppression of LPS-induced TNFalpha expression at 10 uM preincubated for 1 hr followed by LPS challenge measured after 5 hrs by ELISA
How it was run: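 Mixed mesencephalic neuron/glia cultures from E14 Sprague-Dawley rats, used at 7 days. Agent at 10 µM added 1 h before LPS 100 ng/mL; IL-1β and TNF-α in medium measured by ELISA after 5 h, n = 6.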

Chain of Proto-oncogene tyrosine-protein kinase Src (Rattus norvegicus) (Q9WUD9 2-536 limits assumed): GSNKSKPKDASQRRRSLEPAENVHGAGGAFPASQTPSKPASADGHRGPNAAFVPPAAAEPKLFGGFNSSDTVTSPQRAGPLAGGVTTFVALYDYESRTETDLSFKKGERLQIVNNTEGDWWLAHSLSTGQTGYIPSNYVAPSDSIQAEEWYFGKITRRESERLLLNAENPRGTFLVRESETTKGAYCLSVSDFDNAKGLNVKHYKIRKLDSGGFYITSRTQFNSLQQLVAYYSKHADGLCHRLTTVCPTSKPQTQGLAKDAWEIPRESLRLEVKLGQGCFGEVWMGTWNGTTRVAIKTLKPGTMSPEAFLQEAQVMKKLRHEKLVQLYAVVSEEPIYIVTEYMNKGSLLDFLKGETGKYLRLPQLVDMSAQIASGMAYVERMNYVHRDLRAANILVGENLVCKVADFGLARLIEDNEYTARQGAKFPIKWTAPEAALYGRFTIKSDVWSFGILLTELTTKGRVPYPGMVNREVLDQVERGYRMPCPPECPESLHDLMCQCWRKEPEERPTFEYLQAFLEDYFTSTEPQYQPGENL

COc1cc(OC)c(CN[C@@H](CO)C(=O)O)c(OC)c1
active: Activity (Mus musculus [1]) | inhibition [2] | inhibition (Mus musculus [3]) | inhibition (Mus musculus [4]) | Activity (Mus musculus [5]) | Activity (Mus musculus [6]) | inhibition [7] | Activity (Mus musculus [8]) | Activity (Mus musculus [9]) | Activity (Mus musculus [10]) | Activity (Mus musculus [11]) | Activity (Mus musculus [12]) | inhibition (Mus musculus [13]) | inhibition [14]
